Test results as given in paper PMC4306711 (The Journal of General Physiology, 2015).
Where two headings read alike, the source gives them in different places.

Key:
[1] = tested on: Nav channel; settings: ref Crest et al., 1992; cited from earlier work
[2] = tested on: Kv1.3; settings: ref Crest et al., 1992; cited from earlier work
[3] = tested on: Kv1.1; settings: ref Crest et al., 1992; cited from earlier work
[4] = tested on: rNav1.2a/Kv2.1 VSD IV paddle chimera; format: cell-based, rat
[5] = tested on: rNav1.2a/Kv2.1 VSD IV R1629A/L1630A paddle chimera; format: cell-based, rat; settings: 100 nM AaHII; holding −10 mV, 300-ms step after −150 mV, tail −150 mV
[6] = tested on: isolated rNav1.2a VSD IV paddle motif; test: SPR with immobilized rNav1.2a VSD IV paddle peptide; format: binding, rat; settings: 50 fmol peptide, heterogeneous ligand model, n = 3
Summary of the method: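 Biotinylated synthetic VSD IV paddle peptide (~50 fmol) captured on neutravidin amine-coupled to a CM5 chip. Run at 25°C in 50 mM phosphate, pH 7.2. Toxin at 15–2,000 nM injected at 20 µl/min after a steady baseline; control flow cell subtracted; regenerated with 1 M NaCl (15 s, 30 µl/min). Bulk signal excluded, then fitted to a two-site heterogeneous ligand model; n = 3, mean ± SD.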

[7] = tested on: rNav1.2a/Kv2.1 VSD II paddle chimera; settings: ref Bosmans et al., 2008; cited from earlier work
[8] = biological target: rNav1.2a/Kv2.1 VSD IV chimera R1629A; settings: read-out: apparent KD, VSD IV chimera R1629A, ref Bosmans et al., 2008; cited from earlier work
[9] = tested on: isolated rNav1.2a VSD II paddle motif; test: SPR with immobilized rNav1.2a VSD II paddle peptide; format: binding, rat; settings: up to 20 µM toxin, 25°C
[10] = biological target: rNav1.2a/Kv2.1 VSD IV chimera L1630A; settings: read-out: apparent KD, VSD IV chimera L1630A, ref Bosmans et al., 2008; cited from earlier work
[11] = tested on: rNav1.2a/Kv2.1 VSD IV paddle chimera; settings: electrophysiology; ref Bosmans et al., 2008; cited from earlier work
[12] = biological target: rNav1.2a; settings: cited from earlier work
[13] = tested on: WT rKv2.1; test: Two-electrode voltage-clamp of WT rKv2.1 in Xenopus oocytes; format: cell-based, rat; settings: 1 µM toxin; 300-ms depolarization to 0 mV, holding −90 mV, tail −60 mV
[14] = tested on: rNav1.2a/Kv2.1 VSD II paddle chimera; format: cell-based, rat
[15] = SPR, Biacore T200, 25°C, pH 7.2, 15–2,000 nM, mean ± SD

kaliotoxin [KTX]
influence on Nav channel function [1]: does not influence Nav channel function
Kv1.3 pore block [2]: blocks
Kv1.1 pore block [3]: blocks

AaHII: α-scorpion toxin from Androctonus australis Hector
inhibition of WT rNav1.2a/Kv2.1 VSD IV chimera compared with double mutant ([4]; 100 nM AaHII): influenced to a much lesser extent
inhibition of R1629A/L1630A double mutant chimera [5]: strongly inhibits the double mutant
dissociation rate constant kd1 [6, 15]: 0.000979 ± 0.00014 s⁻¹
dissociation rate constant kd2 [6, 15]: 0.0281 ± 0.0058 s⁻¹
high affinity KD1 (kd1/ka1) [6, 15]: 479 ± 241 nM
RUmax1 ([6]; high affinity site): 135
RUmax2 ([6]; lower affinity site): 23
interaction with rNav1.2a/Kv2.1 VSD II paddle chimera [7]: no interaction was observed
Kd [8]: 235 ± 24 nM
SPR effect on VSD II paddle motif at high toxin concentration [9]: did not notice an effect
Kd [10]: 205 ± 23 nM
binding to VSD IV paddle (rNav1.2a/Kv2.1 chimeras) [11]: shown to bind to the VSD IV paddle motif in rNav1.2a
Kd ([12]; read-out: affinity for WT rNav1.2a, WT rNav1.2a, ref Wang et al., 2011): ~5 nM

AaHI: α-scorpion toxin from Androctonus australis Hector
voltage-dependent K^+ current inhibition, VSD IV paddle chimera ([4]; 100 nM toxin, 300-ms depolarization, holding −90 mV): robust voltage-dependent K^+ current inhibition
depolarizing shift in midpoint (V1/2), VSD IV paddle chimera ([4]; 100 nM toxin, Boltzmann fit, n = 3, holding −90 mV, tail −60 mV): ~15 mV
effect on WT Kv2.1 K^+ current [13]: insensitive

CssIV: β-scorpion toxin from Centruroides suffusus suffusus
influence on VSD IV chimera ([4]; 1 µM toxin, n = 3, holding −90 mV, tail −60 mV): does not influence the VSD IV chimera
depolarizing shift in V1/2, VSD II chimera ([14]; 1 µM toxin, Boltzmann fit, n = 3, holding −90 mV, tail −60 mV): ~14 mV
V1/2 in the presence of toxin, VSD II chimera ([14]; 1 µM toxin, control 33 ± 2 mV, mean ± SEM, n = 3, holding −90 mV, tail −60 mV): 47 ± 1 mV
concentration required to begin inhibiting the rNav1.2a/Kv2.1 VSD II paddle chimera ([14]; Xenopus oocytes, ∼22°C): 1 µM

B1: TsVII: β-scorpion toxin from the Brazilian scorpion Tityus serrulatus (protein, UniProt P15226 21-81, looked up)
Beta-mammal/insect toxin Ts1: KEGYLMDHEGCKLSCFIRPSGYCGRECGIKKGSSGYCAWPACYCYGLPNWVKVWDRATNKC
modifications: ends and bridges not checked
binding to VSD IV paddle (rNav1.2a/Kv2.1 chimeras) [11]: can also bind to the VSD IV paddle
Kd ([12]; read-out: apparent KD, rNav1.2a, ref Bosmans et al., 2008): 25 to 121 nM
